The results in this text go back to ChEMBL document CHEMBL5325481, “Examination of the Impact of Triazole Position within Linkers on Solubility and Lipophilicity of a CDK9 Degrader Series” (ACS Med Chem Lett, 2023).

SMILES strings stand for the structures. Converted amounts (≈) assume the structure as drawn. A value given as a limit tells only on which side of the number the result lay.

Data set [1] in a line: Lipophilicity, logK of compound at pH 7.7 in presence of 80% acetonitrile by HPLC analysis. Type of data set: physicochemical. As to conditions: buffer.
Data set [2] can be described thus: Kinetic solubility of the compound at pH 7.4 incubated for 1.5 hrs under shaking condition by UV plate reader analysis. In kind it is physicochemical. As to conditions: buffer, read-out: Kinetic_solubility.
The subject of data set [3] is MV4-11. Kind of data set: Antiproliferative activity against human MV4-11 cells assessed as inhibition of cell growth measured after 48 hrs by MTS assay. Type of data set: functional, cell-based. To be noted: MV4-11, 48 h. A general note: Formazan colour is commonly taken as a measure of viable cells.
The target in data set [4] is T1, Protein cereblon/Cyclin-dependent kinase 9 (Homo sapiens, UniProt P50750+Q96SW2). Kind of data set: PROTAC activity at CRBN/CDK9 in human MOLM-13 cells assessed as induction of CDK9 degradation incubated for 6 hrs by Western blot analysis. A general note: A western blot detects proteins with antibodies after separation by electrophoresis.
Target sequence in this assay (P50750 whole entry): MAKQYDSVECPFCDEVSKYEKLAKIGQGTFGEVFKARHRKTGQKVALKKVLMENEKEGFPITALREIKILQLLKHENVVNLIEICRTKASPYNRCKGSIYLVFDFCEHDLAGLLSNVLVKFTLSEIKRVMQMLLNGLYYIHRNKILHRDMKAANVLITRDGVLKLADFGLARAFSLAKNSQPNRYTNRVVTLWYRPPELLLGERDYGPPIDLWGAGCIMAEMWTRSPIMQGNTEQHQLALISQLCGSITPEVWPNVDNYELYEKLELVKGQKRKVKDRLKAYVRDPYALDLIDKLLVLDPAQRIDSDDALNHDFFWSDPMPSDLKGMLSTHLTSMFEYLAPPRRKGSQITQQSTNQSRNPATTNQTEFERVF
Target sequence in this assay (Q96SW2 whole entry): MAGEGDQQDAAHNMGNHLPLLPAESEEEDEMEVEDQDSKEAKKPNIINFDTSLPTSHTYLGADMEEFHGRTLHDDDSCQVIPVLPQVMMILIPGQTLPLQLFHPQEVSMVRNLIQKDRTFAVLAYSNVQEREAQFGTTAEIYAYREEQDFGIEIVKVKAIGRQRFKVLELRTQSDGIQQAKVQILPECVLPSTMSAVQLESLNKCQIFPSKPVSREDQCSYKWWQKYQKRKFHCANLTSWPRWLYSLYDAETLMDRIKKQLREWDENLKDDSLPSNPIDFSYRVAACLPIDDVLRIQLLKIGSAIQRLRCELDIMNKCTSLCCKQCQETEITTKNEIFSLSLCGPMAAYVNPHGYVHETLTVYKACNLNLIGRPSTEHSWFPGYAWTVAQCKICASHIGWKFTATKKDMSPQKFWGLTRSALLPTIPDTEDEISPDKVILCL
A short description of data set [5]: Aqueous solubility of the compound. Type of data set: physicochemical.
Data set [6] concerns the target T1, Protein cereblon/Cyclin-dependent kinase 9. Nature of the data set: PROTAC activity at CRBN/CDK9 in human MOLM-13 cells assessed as induction of CDK9 degradation by measuring maximal efficacy at 0.01 to 5 uM incubated for 6 hrs by Western blot analysis relative to control. As to conditions: dose 0.01-5 µM.
Target sequence in this assay (P50750 whole entry, looked up): as the sequence (P50750 whole entry) above
Target sequence in this assay (Q96SW2 whole entry, looked up): as the sequence (Q96SW2 whole entry) above
The test system of data set [7] is MV4-11. Nature of the data set: Antiproliferative activity against human MV4-11 cells assessed as inhibition of cell growth measured after 48 hrs in presence of human serum by MTS assay. In kind it is functional. Put shortly: (§1)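 MV4-11 AML cells exposed to compound, with growth medium supplemented with either human serum or fetal bovine serum. Cytotoxicity IC50 was determined in each serum condition. The serum shift is the change in activity between human serum and fetal bovine serum.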

Data set [8] relates to MV4-11. Kind of data set: Antiproliferative activity against human MV4-11 cells assessed as fold decrease in cell growth measured after 48 hrs in presence of human serum by MTS assay. In kind it is functional. Put shortly:
as §1

Data set [9] concerns MV4-11. Nature of the data set: Antiproliferative activity against human MV4-11 cells assessed as inhibition of cell growth measured after 48 hrs in presence of fetal bovine serum by MTS assay. In kind it is functional. The essentials:
as §1

In the case of `O=C(NC1CCNCC1)c1n[nH]cc1NC(=O)c1c(Cl)cccc1Cl` [AT-7519], in data set [1], the “log K” value worked out at 0.134. The solubility kinetic at 1.5 h in data set [2] was 512 µM (≈ 196 µg/mL). For the same compound, the IC50 with MV4-11 [3] (read-out: IC50) was 120 nM; in the data set on MV4-11 [3] (read-out: pIC50 (converted)) it was 126 nM.
In the case of `O=C1CCC(N2C(=O)c3cccc(OCCCCCn4cc(CCCCCN5CCC(NC(=O)c6n[nH]cc6NC(=O)c6c(Cl)cccc6Cl)CC5)nn4)c3C2=O)C(=O)N1` (configuration not stated), in [4], the DC50 (commonly the concentration giving 50% degradation) is 950 nM. Besides, the “log K” value in data set [1] is given as 0.112. The amount in solution in data set [5] (solubility) came to 13.2 µM (≈ 11.4 µg/mL). For the same compound, the solubility kinetic at 1.5 h in [2] stood at 13.2 µM (≈ 11.4 µg/mL). For the same compound, the Emax (usually the greatest response seen or fitted, relative to the assay's reference) in data set [6] was found to be 68.5%. In addition, the IC50 was 130 nM with MV4-11 [3] (read-out: IC50) and 126 nM in the data set with MV4-11 [3] (read-out: pIC50 (converted)).
In the case of `O=C1CCC(N2C(=O)c3cccc(OCCCCCCCn4cc(CCCCCCCN5CCC(NC(=O)c6n[nH]cc6NC(=O)c6c(Cl)cccc6Cl)CC5)nn4)c3C2=O)C(=O)N1` (configuration not stated), the DC50 in data set [4] turned out to be 60 nM. Further, in [1], the “log K” value turned out to be 0.176. Moreover, in data set [2], the solubility kinetic at 1.5 h was 4.7 µM (≈ 4.31 µg/mL). In [6], the maximum response (Emax) worked out at 78%. Moreover, the IC50 was 60 nM in the data set on MV4-11 [3] (read-out: IC50) and 63.1 nM with MV4-11 [3] (read-out: pIC50 (converted)).
For the compound `O=C1CCC(N2C(=O)c3cccc(OCCCCn4cc(CCCCN5CCC(NC(=O)c6n[nH]cc6NC(=O)c6c(Cl)cccc6Cl)CC5)nn4)c3C2=O)C(=O)N1` (configuration not stated), the EC in the data set with MV4-11 [7] was 69.3 nM; with MV4-11 [9], 190.1 nM. Also, the DC50 in data set [4] was found to be 70 nM. Further, the “log K” value in data set [1] turned out to be 0.084. For the same compound, the solubility – broadly, how much of the substance goes into solution per volume – in data set [5] was at least 40 µM. Besides, the solubility kinetic at 1.5 h in data set [2] was 40.9 µM (≈ 34.1 µg/mL). Moreover, the “fold change (FC)” value in the data set on MV4-11 [8] turned out to be 3. Besides, the Emax in data set [6] turned out to be 79.1%. For the same compound, the IC50 in the data set with MV4-11 [3] (read-out: IC50) is 190 nM; in the data set on MV4-11 [3] (read-out: pIC50 (converted)) it was 200 nM.
Regarding `O=C1CCC(N2C(=O)c3cccc(OCCCCCCCn4cc(CCCCCN5CCC(NC(=O)c6n[nH]cc6NC(=O)c6c(Cl)cccc6Cl)CC5)nn4)c3C2=O)C(=O)N1` (configuration not stated), the DC50 in data set [4] worked out at 100 nM. Besides, in data set [1], the “log K” value worked out at 0.14. The solubility kinetic at 1.5 h in data set [2] was determined as 5.46 µM (≈ 4.86 µg/mL). Moreover, the Emax in [6] came to 70.1%. Also, the results for the IC50 in the data set on MV4-11 [3] (read-out: IC50) and with MV4-11 [3] (read-out: pIC50 (converted)) were 50 nM and 50.1 nM, respectively.
For the compound `O=C1CCC(N2C(=O)c3cccc(OCCCCCn4cc(CCCCN5CCC(NC(=O)c6n[nH]cc6NC(=O)c6c(Cl)cccc6Cl)CC5)nn4)c3C2=O)C(=O)N1` (configuration not stated), in [4], the DC50 was 130 nM. In addition, in data set [1], the “log K” value is 0.1. Also, in data set [2], the solubility kinetic at 1.5 h stood at 12.4 µM (≈ 10.5 µg/mL). Further, the Emax in data set [6] turned out to be 67.5%. Further, the IC50 with MV4-11 [3] (read-out: IC50) was 240 nM; in the data set with MV4-11 [3] (read-out: pIC50 (converted)) it was 251 nM.
In the case of `O=C1CCC(N2C(=O)c3cccc(OCCCCn4cc(CCCCCCN5CCC(NC(=O)c6n[nH]cc6NC(=O)c6c(Cl)cccc6Cl)CC5)nn4)c3C2=O)C(=O)N1` (configuration not stated), the DC50 in [4] is 100 nM. The “log K” value in data set [1] came to 0.116. In addition, in data set [5], the solubility came to 12.9 µM (≈ 11.1 µg/mL). Moreover, the solubility kinetic at 1.5 h in data set [2] stood at 12.9 µM (≈ 11.1 µg/mL). Further, the Emax in [6] was found to be 75.3%. Moreover, the IC50 was 70 nM with MV4-11 [3] (read-out: IC50) and 79.4 nM in the data set on MV4-11 [3] (read-out: pIC50 (converted)).
Take `O=C1CCC(N2C(=O)c3cccc(OCCCCn4cc(CCCCCN5CCC(NC(=O)c6n[nH]cc6NC(=O)c6c(Cl)cccc6Cl)CC5)nn4)c3C2=O)C(=O)N1` (configuration not stated): the DC50 in [4] was found to be 400 nM. In addition, the “log K” value in data set [1] stood at 0.106. For the same compound, in data set [2], the solubility kinetic at 1.5 h is 31.3 µM (≈ 26.5 µg/mL). Also, the Emax in [6] was found to be 58.6%. In addition, the IC50 with MV4-11 [3] (read-out: IC50) was 190 nM; with MV4-11 [3] (read-out: pIC50 (converted)), 200 nM.
On to `O=C1CCC(N2C(=O)c3cccc(OCCCCn4cc(CCCCCCCCCCN5CCC(NC(=O)c6n[nH]cc6NC(=O)c6c(Cl)cccc6Cl)CC5)nn4)c3C2=O)C(=O)N1` (configuration not stated), for which the EC with MV4-11 [7] is on record as 28.6 nM; with MV4-11 [9], 8.8 nM. The DC50 in [4] is 40 nM. The “log K” value in data set [1] was determined as 0.197. The solubility kinetic at 1.5 h in data set [2] stood at 3.42 µM (≈ 3.14 µg/mL). Further, in the data set on MV4-11 [8], the “fold change (FC)” value was found to be 3. For the same compound, the maximal effect (Emax) in data set [6] worked out at 88.6%. Further, the IC50 is 10 nM in the data set on MV4-11 [3] (read-out: IC50) and 7.94 nM with MV4-11 [3] (read-out: pIC50 (converted)).
For the compound `O=C1CCC(N2C(=O)c3cccc(OCCCCCCCCn4cc(CCCCCCN5CCC(NC(=O)c6n[nH]cc6NC(=O)c6c(Cl)cccc6Cl)CC5)nn4)c3C2=O)C(=O)N1` (configuration not stated), the half-maximal degradation concentration (DC50) in data set [4] came out at 70 nM. Also, in [1], the “log K” value stood at 0.184. The solubility kinetic at 1.5 h in data set [2] amounted to 2.38 µM (≈ 2.18 µg/mL). Also, the maximal response (Emax) in [6] turned out to be 86.2%. For the same compound, the IC50 in the data set on MV4-11 [3] (read-out: IC50) was 70 nM; in the data set with MV4-11 [3] (read-out: pIC50 (converted)), 79.4 nM.
On to `O=C1CCC(N2C(=O)c3cccc(OCCCCCCCCn4cc(CCN5CCC(NC(=O)c6n[nH]cc6NC(=O)c6c(Cl)cccc6Cl)CC5)nn4)c3C2=O)C(=O)N1` (configuration not stated), for which the values for the EC in the data set on MV4-11 [7] and in the data set on MV4-11 [9] were 881.9 nM and 46.9 nM, respectively. In addition, the DC50 in [4] was found to be 60 nM. Moreover, the “log K” value in [1] is recorded as 0.146. This compound also had a solubility in data set [5] of 5.65 µM (≈ 4.87 µg/mL). In data set [2], the solubility kinetic at 1.5 h amounted to 5.65 µM (≈ 4.87 µg/mL). Also, the “fold change (FC)” value with MV4-11 [8] came to 20. For the same compound, in data set [6], the Emax came out at 88.3%. In addition, the IC50 with MV4-11 [3] (read-out: IC50) was 50 nM; in the data set with MV4-11 [3] (read-out: pIC50 (converted)) it was 50.1 nM.
